Runt-CBFb FRET – inhibitors of RUNX1 Runt–CBFb binding, primary screen, biochemical, FRET, Cerulean-Runt, Venus-CBFb, uHTS; Runt-related transcription factor 1 (Homo sapiens) + Core-binding factor subunit beta …; Cerulean-Runt/Venus-CBFb FRET ratio 530/480, 1 h; inhibition, % at 20 µM; 220,000 compounds, 0.46% hits; AID 1496, 2009;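 active = inhibition over about 50% at 20 µM in the single-dose screen, limit read from the data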;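 also: 0% = DMSO wells and 100% = excess unlabeled CBFb competitor control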
Target sequence (Q01196 whole entry, looked up): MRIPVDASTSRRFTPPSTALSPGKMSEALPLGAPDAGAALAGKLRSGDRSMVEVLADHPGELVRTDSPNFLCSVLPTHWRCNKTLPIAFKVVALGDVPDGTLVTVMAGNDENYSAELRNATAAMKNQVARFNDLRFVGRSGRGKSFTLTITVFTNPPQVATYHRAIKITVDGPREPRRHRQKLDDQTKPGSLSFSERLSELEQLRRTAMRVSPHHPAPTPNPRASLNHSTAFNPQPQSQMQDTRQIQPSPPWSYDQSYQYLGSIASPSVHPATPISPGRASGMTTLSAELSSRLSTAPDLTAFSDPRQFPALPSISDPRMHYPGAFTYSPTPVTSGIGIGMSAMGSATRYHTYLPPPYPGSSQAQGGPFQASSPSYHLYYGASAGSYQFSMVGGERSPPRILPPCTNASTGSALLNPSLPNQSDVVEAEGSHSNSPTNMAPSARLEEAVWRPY
Target sequence (Q13951 whole entry, looked up): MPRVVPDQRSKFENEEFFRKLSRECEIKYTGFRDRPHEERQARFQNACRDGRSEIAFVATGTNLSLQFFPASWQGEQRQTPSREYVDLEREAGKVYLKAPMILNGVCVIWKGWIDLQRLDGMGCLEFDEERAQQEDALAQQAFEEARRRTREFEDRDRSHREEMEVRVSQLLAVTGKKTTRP
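Measured by: fluorescence energy transfer, 422 nm excitation, 530/480 nm emission; Assay system: Cerulean-Runt domain; Medium: Tris pH 7.5 buffer with BSA; Measure: loss of energy transfer signal; Controls: 5 µM unlabeled CBFb as full-inhibition high control; Incubation: protein complex preformed 1 h, compound exposure 1 h, room temperature, dark.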
RanGTP-Impb inh – inhibitors of RanGTP-importin-beta interaction, primary screen, biochemical, FRET, CFP-Ran, YFP-importin-beta, homogeneous. 300,000 compounds, 1.1% hits. cell-free CFP-Ran/YFP-importin-beta FRET ratio. Ran GTPase (GTP-bound) - importin-beta complex. inhibition, % (no concentration beside the values). AID 2216, 2009;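 active = more than half of the replicate wells show a fall in the fluorescence ratio signal beyond about 16%, limit read from the data, passing the limit was not always enough; inconclusive = exactly half of the replicate wells pass the set limit; inactive = fewer than half of replicates pass the limit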;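 also: 0% = DMSO wells and 100% = Ran loaded with GDP instead of GTP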
Rce1 inhib – yeast Rce1p protease inhibitors, primary screen, biochemical, fluorescence, cell-free homogeneous. AID 2563, 2010. calls only. CAAX prenyl protease 2 (Saccharomyces cerevisiae (strain ATCC 204508 / S288c)), Q03530. yeast membranes, quenched prenylated peptide cleavage fluorescence. 290,000 compounds, 0.27% hits;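 active = fall in fluorescence gain of 50% or more versus controls, with final raw signal at or below 3038400; inconclusive = same 50% fall but final raw signal above 3038400; inactive = fall in fluorescence gain under 50%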;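 also: plate controls were neutral control wells for no effect and wells lacking membranes for full effect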
Runt-SMMHC FRET – inhibitors of RUNX1 Runt–CBFb-SMMHC binding, primary screen, biochemical, FRET, Cerulean-Runt, Venus-CBFb-SMMHC, uHTS | 220,000 compounds, 0.74% hits | AID 1434, 2008 | Cerulean-Runt/Venus-CBFb-SMMHC FRET ratio 530/480, 1 h | inhibition, % at 20 µM | Runt-related transcription factor 1 (Homo sapiens) + Core-binding factor subunit beta …;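 active = mean inhibition across duplicate retests at 20 µM reaching about 50%, limit read from the data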;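 also: 0% = DMSO wells and 100% = wells with excess untagged CBFb-SMMHC; inhibitors lower the FRET ratio by blocking Runt binding to CBFb-SMMHC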
Vif imaging – HIV Vif self-association inhibitors, primary screen, imaging, HEK293T, single point. 340,000 compounds, 0.35% hits. AID 602346, 2012. HEK293T cells, Vif self-association by quenched fluorescence, 24 h. inhibition, % at 7.49 µM; in the data active = inhibition above about 50%, passing the limit was not always enough; inconclusive = no clear call, values can overlap the other calls; inactive = below about 31%
* hit, by the source's call. Compounds with a hit are over-represented: about 1.7% of the library has one in this group of screens.

What do the screens show for `Cc1ccc(-c2noc(CC(=O)c3ccc([N+](=O)[O-])cc3)n2)cc1`?
Vif imaging: -9.6

Results for CCCCNC(=S)Nc1ccc(C(F)(F)F)cc1 ?
Runt-CBFb FRET: 1.9; RanGTP-Impb inh: -1.5; Rce1 inhib: inactive; Runt-SMMHC FRET: -0.1; Vif imaging: -4.2

What do the screens show for `COc1cc(NC(=O)CN(C)CCOc2ccccc2)c(C)cc1[N+](=O)[O-]`?
RanGTP-Impb inh: 0.2; Rce1 inhib: inactive; Vif imaging: -12.2

What do the screens show for `Cc1cc(-n2c(=O)c(C#N)cc3c(=O)n4cccc(C)c4nc32)no1`?
Runt-CBFb FRET: 18.4; RanGTP-Impb inh: 183.8*; Rce1 inhib: inactive; Runt-SMMHC FRET: 60.5*; Vif imaging: -9.1

Results for O=[N+]([O-])c1ccc(-n2cc(-c3ccccc3)nn2)cc1 ?
RanGTP-Impb inh: 2.6; Rce1 inhib: inactive; Vif imaging: 6.0

Results for COc1ccc(NC(=O)COC(=O)Cc2ccsc2)c(OC)c1 ?
Vif imaging: 14.8

What do the screens show for `CC1=C(C)C(C)=C(C#N)C(=C(C#N)C#N)N1`?
Runt-CBFb FRET: 1.2; RanGTP-Impb inh: 4.6; Rce1 inhib: active; Runt-SMMHC FRET: 32.4

Results for COc1cc2c(cc1OC)C1(NCC2)C(=O)Nc2ccccc21 (stereo unspecified) ?
Runt-CBFb FRET: -3.7; RanGTP-Impb inh: -0.4; Rce1 inhib: inactive; Runt-SMMHC FRET: -6.8; Vif imaging: -7.0

What do the screens show for `CC(=O)Nc1c(-c2ccc(Cl)cc2)c(=O)c2ccccc2n1C`?
RanGTP-Impb inh: inconclusive; Rce1 inhib: inactive; Vif imaging: -3.4

Results for N#Cc1cnn(-c2ccccc2)c1NC(=O)c1ccccc1F ?
Vif imaging: -7.4

Results for CCCn1c(-c2cccs2)nc2nc3ccccc3nc21 ?
Runt-CBFb FRET: 40.1; RanGTP-Impb inh: 5.1; Rce1 inhib: inactive; Runt-SMMHC FRET: 131.4*; Vif imaging: -3.5

What do the screens show for `Cc1ccc2nc3nc(NCC4CCCO4)c(C(=O)NC4CCCC4)cc3c(=O)n2c1` (stereo unspecified)?
Runt-CBFb FRET: 19.2; RanGTP-Impb inh: 180.6*; Rce1 inhib: inactive; Runt-SMMHC FRET: 63.2*; Vif imaging: -8.3

What do the screens show for `Cc1cc(C)c(SSc2nnnn2-c2ccccc2)c(C)c1`?
Vif imaging: 4.2

What do the screens show for `CN1CC=C2C(C#N)=C(N)C(C#N)(C#N)C(c3cccc(Cl)c3Cl)C2C1` (stereo unspecified)?
Runt-CBFb FRET: 30.6; RanGTP-Impb inh: 37.3*; Rce1 inhib: inactive; Runt-SMMHC FRET: 62.0*; Vif imaging: -1.0

How did CCn1c(=O)c(-c2ccccc2)c(O)c2ccccc21 do in these assays?
Runt-CBFb FRET: -2.0; RanGTP-Impb inh: -1.5; Rce1 inhib: active; Runt-SMMHC FRET: -0.3; Vif imaging: 1.3

Results for COc1ccccc1N1CCN(C(=O)c2ccc3noc(-c4ccccc4)c3c2)CC1 ?
Vif imaging: -5.3

What do the screens show for `Cc1ccc(S(=O)(=O)N(C)C)cc1NC(=O)CSc1nc2ncc(Cl)cc2[nH]1`?
Vif imaging: 5.2

How did O=C(CSc1nnc(-c2cccs2)n1-c1cccc(Cl)c1)c1cccc2c1OCCO2 do in these assays?
Runt-CBFb FRET: 1.3; RanGTP-Impb inh: 2.8; Rce1 inhib: inactive; Runt-SMMHC FRET: 3.6; Vif imaging: 0.3

What do the screens show for `CCOC(=O)N1CCN(C(=O)c2cc3c(=O)n4ccccc4nc3s2)CC1`?
RanGTP-Impb inh: 0.9; Rce1 inhib: inactive; Vif imaging: 3.1

Results for CCOc1ccc(C2C(C#N)=C(N)Oc3cc(O)ccc32)cc1OCC (stereo unspecified) ?
RanGTP-Impb inh: 50.7*; Rce1 inhib: inactive; Vif imaging: -7.8

How did CCN1C(=O)N/C(=C/c2ccc(Sc3ccc(C)cc3)o2)C1=O do in these assays?
Runt-CBFb FRET: 5.2; RanGTP-Impb inh: 22.7*; Rce1 inhib: inactive; Runt-SMMHC FRET: 18.7; Vif imaging: -11.3

What do the screens show for `O=C(O)c1ccc2nc(-c3ccccc3)sc2c1`?
Runt-CBFb FRET: -1.1; RanGTP-Impb inh: -1.9; Rce1 inhib: inactive; Runt-SMMHC FRET: 2.4; Vif imaging: -2.3

What do the screens show for `COc1ccc([N+](=O)[O-])cc1CSc1ccccn1`?
Runt-CBFb FRET: -6.0; RanGTP-Impb inh: inconclusive; Rce1 inhib: active; Runt-SMMHC FRET: 0.0; Vif imaging: 1.0

How did Cc1nc(-c2ccc(O)c(O)c2)cs1 do in these assays?
Runt-CBFb FRET: 39.2; RanGTP-Impb inh: 0.1; Rce1 inhib: inactive; Runt-SMMHC FRET: 23.8; Vif imaging: 67.3*

How did CCn1nc(NC(=O)Cc2ccc(OC)cc2)c2cc3cccc(C)c3nc21 do in these assays?
Runt-CBFb FRET: 82.1*; RanGTP-Impb inh: 24.2*; Rce1 inhib: inactive; Runt-SMMHC FRET: 82.5*; Vif imaging: -21.1

How did CC(C)C(=O)Nc1ccc(NC(=S)NC(=O)c2ccccc2F)cc1 do in these assays?
RanGTP-Impb inh: 2.7; Rce1 inhib: inactive

Results for CC1=CCC(C(=O)O)C(C(=O)Nc2cccnc2)C1 (stereo unspecified) ?
Runt-CBFb FRET: 1.5; RanGTP-Impb inh: 0.0; Rce1 inhib: inactive; Runt-SMMHC FRET: 1.3; Vif imaging: 50.6*

How did CC(=O)c1ccc(/C=C/c2nc3ccccc3n2C)o1 do in these assays?
Runt-CBFb FRET: 9.3; RanGTP-Impb inh: -54.1; Rce1 inhib: inactive; Runt-SMMHC FRET: 81.0*; Vif imaging: 7.5

How did O=[N+]([O-])c1ccc(Sc2ccccc2)nc1 do in these assays?
Runt-CBFb FRET: -0.7; RanGTP-Impb inh: 7.7; Rce1 inhib: inactive; Runt-SMMHC FRET: 0.4; Vif imaging: -8.3

What do the screens show for `CC1OC2(C)OC(=N)C1(C#N)C(C#N)(C#N)C2c1ccccc1` (stereo unspecified)?
Runt-CBFb FRET: 30.1; RanGTP-Impb inh: 23.4*; Rce1 inhib: inactive; Runt-SMMHC FRET: 50.5; Vif imaging: 3.2

How did CCCNc1cc(=S)nc(N)[nH]1 do in these assays?
Runt-CBFb FRET: 36.0; RanGTP-Impb inh: 36.5*; Rce1 inhib: inactive; Runt-SMMHC FRET: 22.1; Vif imaging: -3.7

How did O=c1[nH]c2ccccc2nc1/C=C/c1ccc(F)cc1 do in these assays?
Runt-CBFb FRET: 15.5; RanGTP-Impb inh: 37.6*; Rce1 inhib: inactive; Runt-SMMHC FRET: 49.5; Vif imaging: 0.1

High-throughput results: PubChem BioAssay, several laboratories
